# Compound activity from PubChem BioAssay.
# A selection: hits, their analogues and other compounds. The true share with any hit is near 1.9%.
# SR-BI DiI inh = inhibitors of mouse SR-BI mediated HDL lipid uptake; Q61009; ldlA[mSR-BI] CHO cells, DiI-HDL uptake fluorescence, 3 h; inhibition, % at 12.5 µM; 320,000 compounds, 0.96% hits; AID 488896;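 active = mean replicate inhibition of at least 70% and a set share of replicates each scoring 70 or more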;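 note: 0% = median of neutral control wells and 100% = median of positive control wells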
# SR-BI DiI-HDL act = enhances SR-BI lipid uptake from DiI-HDL. CHO ldlA[mSR-BI] cells, DiI-HDL uptake fluorescence, 3 h; 100 = double the neutral-control signal. activation, % at 12.5 µM. 320,000 compounds, 0.096% hits. AID 504775;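 active = mean replicate activation of at least 60% and every replicate at or above 60%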;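 note: 0% = median plate neutral-control signal and 100% = twice that signal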
#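 Assay system: LDL receptor-deficient CHO ldlA cells overexpressing murine SR-BI / Medium: BSA-supplemented, HEPES-buffered Ham's F12, pH 7.4 / Probe or stimulus: DiI-labelled HDL at 10 µg/mL final / Timing: compound with DiI-HDL co-incubation, 3 h at 37 °C / Technique: bottom-read cell fluorescence after medium removal, ex 550/em 595 nm / Measure: HDL uptake via cellular fluorescence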
# UBC13 polyUb = human UBC13 polyubiquitination inhibition; UBC13 polyubiquitin chain formation, TR-FRET; inhibition, % at 20 µM; 330,000 compounds, 0.47% hits; AID 485273; in the data active = inhibition above about 45%, passing the limit was not always enough
# Neddyl block = cullin neddylation inhibition | inhibition, % at 25 µM | TR-FRET cullin neddylation, biochemical | 360,000 compounds, 0.58% hits; in the data active = inhibition above about 36%
# Target sequence (P61081 whole entry, looked up): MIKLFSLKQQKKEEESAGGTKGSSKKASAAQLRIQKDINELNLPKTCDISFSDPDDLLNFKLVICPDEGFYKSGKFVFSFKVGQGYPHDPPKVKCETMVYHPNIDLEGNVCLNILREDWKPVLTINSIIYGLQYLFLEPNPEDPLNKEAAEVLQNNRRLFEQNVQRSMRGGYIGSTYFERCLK
# Target sequence (Q13564 whole entry, looked up): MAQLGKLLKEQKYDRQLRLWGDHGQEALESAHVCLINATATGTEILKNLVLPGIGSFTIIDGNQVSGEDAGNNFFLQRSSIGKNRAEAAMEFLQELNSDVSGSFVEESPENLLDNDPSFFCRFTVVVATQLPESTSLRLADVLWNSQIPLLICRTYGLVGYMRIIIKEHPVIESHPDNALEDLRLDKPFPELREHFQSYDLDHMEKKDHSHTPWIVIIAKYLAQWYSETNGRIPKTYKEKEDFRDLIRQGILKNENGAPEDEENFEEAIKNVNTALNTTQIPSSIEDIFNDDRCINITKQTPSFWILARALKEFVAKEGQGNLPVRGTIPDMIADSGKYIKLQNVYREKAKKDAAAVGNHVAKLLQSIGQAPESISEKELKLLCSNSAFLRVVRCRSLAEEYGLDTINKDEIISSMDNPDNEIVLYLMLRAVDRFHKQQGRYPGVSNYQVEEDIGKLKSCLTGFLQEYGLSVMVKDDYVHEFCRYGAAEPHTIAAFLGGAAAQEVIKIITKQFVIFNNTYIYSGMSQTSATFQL
# Neddyl inh conf = cullin neddylation inhibition, confirmation. shares compounds with Neddyl block. TR-FRET cullin neddylation biochemical assay. calls only at 25 µM. 1,800 compounds, 13% hits. AID 652217; in the data active = inhibition above about 40%;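 note: neddylation substrate is the cullin 1 ring ligase complex with SKP2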
# * marks the source's active call; other numbers are inactive results; i = inactive; nt = not tested or not shown; + = active, no number.
SMILES,SR-BI DiI inh,SR-BI DiI-HDL act,UBC13 polyUb,Neddyl block,Neddyl inh conf
Cc1ccc2c(c1)C1CN(C)CCC1N2C(=O)c1cccs1 (configuration not stated),-11,11,-7,-7,nt
CC(C)C[C@@H]1COc2cccc(N3CCN(C)CC3)c2S(=O)(=O)N1,nt,nt,nt,7,nt
CCOc1ccc2[nH]c(=O)c(CN(CCO)C3(c4nnnn4C4CCCCC4)CCCCC3)cc2c1,-4,4,-1,39*,i
CCOC(=O)[C@]12Cc3cc(C)ccc3[C@H]1N(C)C(=O)c1cc(OC)ccc12,nt,nt,nt,7,nt
c1cncc(C2CCCN2)c1 (configuration not stated),nt,nt,-2,nt,nt
O=C1NC(=O)C(=Cc2ccc(-c3cc(Cl)ccc3[N+](=O)[O-])o2)C(=O)N1,13,-13,nt,-35,nt
O=C(N/N=C/c1c(O)n(CCc2ccccc2)c(=O)[nH]c1=O)c1ccccc1,nt,nt,0,44*,i
CC(CCN1CC1)=NNC(=O)Nc1cccc2ccccc12,-1,1,nt,48*,i
CC(=O)O[C@H]1CC[C@@]2(C)C(=CC(=O)C3C2CC[C@@]2(C)C3C[C@H](OC(C)=O)[C@@H]2OC(C)=O)C1 (some centres not stated),-66,66*,-3,-11,nt
Cc1ccc(CN2C(=O)NC(=O)C3(Cc4c(nc5ccccn5c4=O)N4CCCCCC43)C2=O)cc1 (configuration not stated),2,-2,-11,44*,i
COc1ccc2c(CN3CC=C(c4ccccc4)CC3)cc(=O)oc2c1,8,-8,6,41*,i
CCOc1ccc(N=Cc2c(O)n(CCc3ccc(OC)c(OC)c3)c(=O)[nH]c2=O)cc1,12,-12,5,41*,i
O=c1[nH]c2ccccc2n1C1CCN(C(c2cc3ccccc3o2)c2nnnn2Cc2ccccc2)CC1 (configuration not stated),nt,nt,nt,-9,nt
Clc1ccc(C(Cn2ccnc2)OCc2csc3c(Cl)cccc23)c(Cl)c1 (configuration not stated),21,-21,44,-27,nt
COc1ccc(CN2C(=O)NC(=O)/C(=C/c3ccc(OC)c(OC)c3OC)C2=O)cc1,-380,380*,-8,4,nt
